Results from ChEMBL document CHEMBL4619765 (J Nat Prod, 2020).
Calls of active or inactive are those of the source. No cut-off for these calls is given here.

Assays:
[1] = Inhibition of complex 1 in bovine heart mitochondrial membranes in presence of NADH; parameters: species or system Bos taurus
LNCaP C4-2B [2] = test: Antiproliferative activity against human C4-2B cells at 1 uM after 150 hrs; format: functional, cell-based
Method in brief: (§1)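 Seeded at 1,000 cells/well in RPMI 1640 with 10% FBS, 25 mM HEPES and 1 mM pyruvate; after 24 h, 1 μM rotenoid (ethanolic stock diluted in medium) or ethanol-only control added. Growth followed by live-cell imaging as confluence (% well area covered) until untreated control reached confluence; value at 150 h of treatment. Eight replicates per condition, mean ± S.E.M.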

LNCaP C4-2 [3] = test: Antiproliferative activity against human C4-2 cells at 1 uM after 150 hrs; format: functional, cell-based; method in brief: as §1
PNT2 [4] = test: Inhibition of cell proliferation in human PNT2 cells at 1 uM after 150 hrs; format: cell-based; conditions: pnt2, 150 h; method in brief: as §1
LNCaP C4-2 [5] = test: Inhibition of complex 1 in human C4-2 cells assessed as reduction in oxygen rate at 1 uM incubated for 1 hr followed by rotenone and antimycin addition; format: cell-based
Method in brief: (§2)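 Cells seeded at 20,000/well on poly-L-lysine-coated Seahorse XF96 plates for 16 h, then moved into carbonate-free RPMI assay buffer (4.5 g/L glucose, pyruvate, GlutaMAX, pH 7.4). […] Rotenone-insensitive rate subtracted and traces normalized to 100% pre-addition. n = 6 treated, 16 controls; mean ± S.E.M.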

LNCaP C4-2B [6] = test: Inhibition of complex 1 in human C4-2B cells assessed as reduction in oxygen rate at 1 uM incubated for 1 hr followed by rotenone and antimycin addition; format: cell-based; method in brief: as §2
LNCaP C4-2B [7] = test: Cytotoxicity against human C4-2B cells assessed as reduction in cell viability at 1 uM after 48 hrs by acridine orange/DAPI staining based assay; format: functional
Method in brief: (§3)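 Cells trypsinized, pelleted, resuspended in PBS and stained with acridine orange/DAPI; viability and cell count read on an NC-3000 image cytometer. n = 4 treated, n = 10 control; mean ± S.E.M.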

PNT2 [8] = test: Inhibition of complex 1 in human PNT2 cells assessed as reduction in oxygen rate at 1 uM incubated for 1 hr followed by rotenone and antimycin addition; format: cell-based; method in brief: as §2
PNT2 [9] = test: Cytotoxicity against human PNT2 cells assessed as reduction in cell viability at 1 uM after 48 hrs by acridine orange/DAPI staining based assay; conditions: pnt2, 48 h; method in brief: as §3
LNCaP C4-2 [10] = test: Cytotoxicity against human C4-2 cells assessed as reduction in cell count at 1 uM after 48 hrs by acridine orange/DAPI staining based assay; format: functional; method in brief: as §3
LNCaP C4-2 [11] = test: Cytotoxicity against human C4-2 cells assessed as reduction in cell viability at 1 uM after 48 hrs by acridine orange/DAPI staining based assay; format: functional; method in brief: as §3
LNCaP C4-2B [12] = test: Cytotoxicity against human C4-2B cells assessed as reduction in cell count at 1 uM after 48 hrs by acridine orange/DAPI staining based assay; format: functional; method in brief: as §3
MEF = test: Cytotoxicity against PTEN-deficient MEF at 0.5 uM after 24 hrs by MTT assay relative to control; format: cell-based; conditions: mouse
PNT2 [13] = test: Cytotoxicity against human PNT2 cells assessed as reduction in cell count at 1 uM after 48 hrs by acridine orange/DAPI staining based assay; conditions: pnt2, 48 h; method in brief: as §3
LNCaP = test: Cytotoxicity against human LNCAP cells; format: functional; conditions: read-out: ED50 (the source's name)

In the case of `COc1cc2c(cc1OC)[C@@H]1[C@H](O)c3ccc4c(c3O[C@@H]1CO2)C=CC(C)(C)O4`, the IC50 [1] is reported as 0.0146 µM.
With `COc1cc2c(cc1OC)[C@]1(O)C(=O)c3ccc4c(c3O[C@@H]1CO2)C[C@H](C(C)(O)CO)O4` (stereo not given in full) the IC50 [1] was > 10 µM.
Work on `C=C(C)CCc1c(O)ccc2c1O[C@@H]1COc3cc(OC)c(OC)cc3[C@@H]1C2=O` yielded an IC50 [1] of 0.572 µM.
In the case of `COc1cc2c(cc1OC)[C@]1(O)[C@H](O)c3ccc4c(c3O[C@@H]1CO2)C[C@H](C(C)(C)O)O4`, the IC50 [1] is reported as > 10 µM.
Compound `COc1cc2c(cc1OC)[C@]1(O)[C@H](O)c3ccc4c(c3O[C@@H]1CO2)C=CC(C)(C)O4` has an IC50 [1] of 0.135 µM.
With `C=C(C)[C@H]1Cc2c(ccc3c2O[C@@H]2COc4cc(OC)c(OC)cc4[C@]2(O)[C@@H]3O)O1` the IC50 [1] was 0.125 µM.
For `COc1cc2c(cc1OC)[C@@H]1C(=O)c3ccc4c(c3O[C@@H]1CO2)C[C@H](C(C)(O)CO)O4` (stereo not given in full), the Activity (LNCaP C4-2B [2]) was “Active”, the Activity (LNCaP C4-2 [3]) was “Active” and the Activity (PNT2 [4]) was “Non-Toxic”. The IC50 [1] was 1.8 µM, the inhibition (LNCaP C4-2 [5]) was “Active” and the inhibition (LNCaP C4-2B [6]) was “Active”. For the same compound, the Activity (LNCaP C4-2B [7]) was “inactive”, the inhibition (PNT2 [8]) was “Active” and the Activity (PNT2 [9]) was “Non-Toxic”. The Activity (LNCaP C4-2 [10]) was “Active” and the Activity (LNCaP C4-2 [11]) was “inactive”.
Compound `C=C(CO)[C@H]1Cc2c(ccc3c2O[C@@H]2COc4cc(OC)c(OC)cc4[C@@H]2[C@@H]3O)O1` has an IC50 [1] of 0.458 µM.
In the case of `C=C(CO)[C@H]1Cc2c(ccc3c2O[C@@H]2COc4cc(OC)c(OC)cc4[C@]2(O)[C@@H]3O)O1`, the IC50 [1] is reported as > 10 µM.
`C=C(C)[C@H]1Cc2c(ccc3c2O[C@@H]2COc4cc(OC)c(OC)cc4[C@@H]2[C@@H]3O)O1` gave an IC50 [1] of 0.0114 µM.
For `COc1cc2c(cc1OC)[C@]1(O)[C@H](O)c3ccc4c(c3O[C@@H]1CO2)C[C@H](C(C)(O)CO)O4` (stereo not given in full), the IC50 [1] was > 10 µM.
For `COc1cc2c(cc1OC)[C@@H]1[C@H](O)c3ccc4c(c3O[C@@H]1CO2)C[C@H](C(C)(C)O)O4`, the IC50 [1] was 0.75 µM.
For `C=C(C)C(=O)Cc1c(O)ccc2c1O[C@@H]1COc3cc(OC)c(OC)cc3[C@]1(O)C2=O`, the IC50 [1] was > 10 µM.
Compound `C=C(C)C(=O)Cc1c(O)ccc2c1O[C@@H]1COc3cc(OC)c(OC)cc3[C@@H]1C2=O` has an IC50 [1] of 2.57 µM.
For `COc1cc2c(cc1OC)[C@]1(O)C(=O)c3ccc4c(c3O[C@@H]1CO2)C[C@H](C(C)(C)O)O4`, the IC50 [1] was > 10 µM.
`COc1cc2c(cc1OC)[C@@H]1C(=O)c3ccc4c(c3O[C@@H]1CO2)C(O)C(O)C(C)(C)O4` (mixture of isomers) gave an IC50 [1] of 5.31 µM.
With `COc1cc2c(cc1OC)[C@@H]1C(=O)c3ccc4c(c3O[C@@H]1CO2)CCC(C)(CO)O4` (mixture of isomers) the IC50 [1] was 0.195 µM.
In the case of `COc1cc2c(cc1OC)[C@@H]1C(=O)c3ccc4c(c3O[C@@H]1CO2)C[C@H](C(C)CO)O4` (mixture of isomers), the Activity (LNCaP C4-2B [2]) is reported as “Active”, the Activity (LNCaP C4-2 [3]) is reported as “Active” and the Activity (PNT2 [4]) is reported as “Non-Toxic”. The Activity (LNCaP C4-2B [12]) was “Active”, the IC50 [1] was 0.228 µM and the inhibition (LNCaP C4-2 [5]) was “Active”. For the same compound, the inhibition (LNCaP C4-2B [6]) was “Active”, the Activity (LNCaP C4-2B [7]) was “inactive” and the inhibition (PNT2 [8]) was “Active”. For the same compound, the Activity (PNT2 [9]) was “Non-Toxic”, the Activity (LNCaP C4-2 [10]) was “Active” and the Activity (LNCaP C4-2 [11]) was “inactive”.
Compound `COc1cc2c(cc1OC)[C@]1(O)C(=O)c3ccc4c(c3O[C@@H]1CO2)C[C@H](C(C)CO)O4` (mixture of isomers) has an IC50 [1] of 3.58 µM.
For `COc1cc2c(cc1OC)[C@@H]1[C@H](O)c3ccc4c(c3O[C@@H]1CO2)C[C@H](C(C)CO)O4` (mixture of isomers), the IC50 [1] was 0.46 µM.
`COc1cc2c(cc1OC)[C@]1(O)[C@H](O)c3ccc4c(c3O[C@@H]1CO2)C[C@H](C(C)CO)O4` (mixture of isomers) showed an IC50 [1] of 2.93 µM.
Compound `COc1cc2c(cc1OC)[C@@H]1[C@H](O)c3ccc4c(c3O[C@@H]1CO2)C[C@H](C(C)(O)CO)O4` (mixture of isomers) has an IC50 [1] of 4.57 µM.
For `COc1cc2c(cc1OC)[C@@H]1C(=O)c3ccc4c(c3O[C@@H]1CO2)CC(O)C(C)(C)O4` (mixture of isomers), the IC50 [1] was 0.85 µM.
`C=C(CO)[C@H]1Cc2c(ccc3c2O[C@@H]2COc4cc(OC)c(OC)cc4[C@]2(O)C3=O)O1` [DABINOL] gave an IC50 [1] of 3.81 µM.
For `COc1cc2c(cc1OC)[C@@H]1C(=O)c3ccc4c(c3O[C@@H]1CO2)C[C@H](C(C)(C)O)O4` [DALPANOL], the Activity (LNCaP C4-2B [2]) was “Active”, the Activity (LNCaP C4-2 [3]) was “Active” and the Activity (PNT2 [4]) was “Non-Toxic”. For the same compound, the IC50 [1] was 0.652 µM, the inhibition (LNCaP C4-2 [5]) was “Active” and the inhibition (LNCaP C4-2B [6]) was “Active”. For the same compound, the Activity (LNCaP C4-2B [7]) was “inactive”, the inhibition (PNT2 [8]) was “Active” and the Activity (PNT2 [9]) was “Non-Toxic”. For the same compound, the Activity (LNCaP C4-2 [10]) was “Active” and the Activity (LNCaP C4-2 [11]) was “inactive”.
Compound `COc1cc2c(cc1OC)[C@@H]1C(=O)c3ccc4c(c3O[C@@H]1CO2)C=CC(C)(C)O4` [DEGUELIN] has an IC50 [1] of 0.0106 µM and an Activity (MEF) of 70%.
`C=C(C)[C@H]1Cc2c(ccc3c2O[C@@H]2COc4cc(OC)c(OC)cc4[C@]2(O)C3=O)O1` [ROTENOLONE] showed an IC50 [1] of 0.13 µM.
For `C=C(C)[C@H]1Cc2c(ccc3c2O[C@@H]2COc4cc(OC)c(OC)cc4[C@@H]2C3=O)O1` [ROTENONE], the Activity (LNCaP C4-2B [2]) was “Active”, the Activity (LNCaP C4-2 [3]) was “Active” and the Activity (PNT2 [4]) was “Non-Toxic”. For the same compound, the Activity (LNCaP C4-2B [12]) was “Active”, the Activity (LNCaP C4-2B [7]) was “inactive” and the Activity (PNT2 [13]) was “Toxic”. The Activity (PNT2 [9]) was “Non-Toxic”, the Activity (LNCaP C4-2 [10]) was “Active” and the Activity (LNCaP C4-2 [11]) was “inactive”.
For `COc1cc2c(cc1OC)[C@@H]1C(=O)c3ccc(O)c(CC=C(C)C)c3O[C@@H]1CO2` [ROTENONIC ACID], the IC50 [1] was 1.09 µM.
`COc1cc2c(cc1OC)[C@]1(O)C(=O)c3ccc4c(c3O[C@@H]1CO2)C=CC(C)(C)O4` [TEPHROSIN] gave an EC50 (LNCaP) of 0.3 to 0.7 µM.
